The list is not random: actives were taken first. Their share in the collection is about 11%.
M1 antagonist – M1 muscarinic receptor (rat) antagonism; B-score at 10 µM; CHO-M1 cells, Fluo-4 calcium, ACh EC80 antagonist mode; hits give low values; 64,000 compounds, 3.4% hits; AID 628;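 active means calcium fluorescence response, raw or row-and-column corrected B-score, differing from the plate sample mean either way at a set confidence level, mostly lower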
TNAP act mid DEA – activators of human TNAP at intermediate phosphate acceptor; P05186; purified TNAP, CDP-star luminescence, 100 mM DEA, 30 min; hits give high values; scale: 0 levamisole-inhibited, 1 vehicle-only enzyme; activation factor at 20 µM; 64,000 tested, under 10 active; AID 813;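 active means activation factor of at least 2 at 20 µM, relative to controls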
S1P3 ag – S1P3 (human) receptor agonism; 60,000 compounds, 0.1% hits; Q99500; activation, % at 4.5 µM; AID 373; S1P3 NFAT-BLA reporter cells, FRET ratio; relative to 1 µM S1P, basal subtracted;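 active means activation above the screen-wide mean plus 3 SD, cut at about 4.5% in these data, passing the limit was not always enough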
Target sequence (Q99500 whole entry, looked up): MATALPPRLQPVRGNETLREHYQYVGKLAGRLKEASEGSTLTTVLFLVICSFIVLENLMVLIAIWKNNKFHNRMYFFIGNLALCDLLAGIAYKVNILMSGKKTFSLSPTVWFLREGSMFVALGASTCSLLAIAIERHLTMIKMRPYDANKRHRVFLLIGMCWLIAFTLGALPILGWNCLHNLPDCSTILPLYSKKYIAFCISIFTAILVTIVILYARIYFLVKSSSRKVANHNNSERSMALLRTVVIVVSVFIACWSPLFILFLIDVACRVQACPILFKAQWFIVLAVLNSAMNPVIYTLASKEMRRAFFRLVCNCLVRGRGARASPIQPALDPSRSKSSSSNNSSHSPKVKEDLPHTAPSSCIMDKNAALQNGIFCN
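Material: Human S1P3 NFAT-BLA reporter CHO cells | Incubation: Overnight plating, 4 h compound 37 °C, 2 h substrate RT | Signal: FRET β-lactamase substrate fluorescence, excitation 405 nm, 460/535 nm emission ratio, background-subtracted | Compound: 4.5 µM final, single dose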
S1P1 ag pot – S1P1 (human) agonism or agonism potentiation. S1P1 CRE-bla cells, forskolin, beta-lactamase FRET, potentiator mode; S1P1 agonist co-added at EC20, 2 nM; 100% = saturating reference agonist, 0% = basal. activation, % at 9.5 µM. 56,000 compounds, 0.57% hits. AID 449;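 active means activation above a cutoff set at the mean activation of all tested compounds plus 3 SD, cut at about 54% in these data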;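 further: forskolin at 4 µM as EC80 and the EC20 agonist is SEW2871; 100% = SEW2871 at its EC100 plus forskolin at EC80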
D1 mod – allosterically modulates the human D1 dopamine receptor; P21728; HEK293 D1, CRE-luciferase, dopamine EC30 potentiation; actives deviate in either direction; B-score at 10 µM; 58,000 compounds, 5.9% hits;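 active means luminescence count or its row- and column-corrected plate score outside the 99.7% band of the plate's sample wells, on either side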
M1 ag – activates the M1 muscarinic receptor | CHO-M1 cells, Fluo-4 calcium fluorescence, agonist mode; hits give high values | B-score at 10 µM | 64,000 compounds, 3% hits | AID 626;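 active means fluorescence rise, raw or as B-score row- and column-corrected plate score, outside the 99.7% band of its plate's samples, either direction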
M1 antag confirm – confirmation of rat M1 muscarinic receptor antagonists; shares compounds with M1 antagonist; CHO-M1 cells, Fluo-4 calcium, ACh EC80 antagonism; hits give low values; calcium response (max-min fluorescence) at 10 µM; 1,700 compounds, 43% hits; AID 677;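 active means calcium response below the same-plate mean of wells given acetylcholine alone at its 80%-effect dose, minus 3 SD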;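 further: raw fluorescence intensity difference in arbitrary instrument units and not normalized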
mGluR4 antag – selectivity test for M1 antagonists: human mGluR4 receptor; fluorescence response (max-min) at 10 µM; CHO-mGluR4 calcium flux, Fluo-4 fluorescence, glutamate EC80; hits give low values; shares compounds with M1 antagonist; 1,700 compounds, 0.9% hits;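 active means fluorescence response below the plate's average for near-maximal glutamate wells, less 3 SD of those wells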;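 further: raw unnormalized fluorescence span taken in the window right after glutamate addition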
D1 mod confirm – confirmation of human D1 dopamine receptor allosteric modulators; shares compounds with D1 mod; HEK293 D1 CRE-luciferase, dopamine EC30 potentiation; hits give high values; luminescence at 10 µM; 2,200 compounds, 88% hits;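 active means luminescence in either of two replicates above the same-plate mean plus 3 SD of the low-dose dopamine control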
D1 no dopamine – activates D1 CRE-luciferase signal without dopamine present; shares compounds with D1 mod; HEK293 D1 CRE-luciferase, luminescence, no dopamine; hits give high values; luminescence at 10 µM; 1,900 compounds, 0.8% hits; in the data active means luminescence above about 3900
Isoprot counter – counter-screen for D1 modulators: isoproterenol response in HEK293 cells; 2,200 compounds, 63% hits; AID 647; luminescence at 10 µM; HEK293 D1 CRE-luciferase, isoproterenol EC30 counter-screen; hits give high values; shares compounds with D1 mod;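 active means luminescence in either replicate above plate mean of wells with a partly effective reference agonist dose plus 3 SD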;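 further: isoproterenol raises cAMP through native beta-adrenoceptor Gs so signal bypasses D1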
* hit, by the source's call; x = no result given.

SMILES	M1 antagonist	TNAP act mid DEA	S1P3 ag	S1P1 ag pot	D1 mod	M1 ag	D1 mod confirm	D1 no dopamine	Isoprot counter	others
CC1CN=C(Nc2ccc(N(C)C)cc2)S1 (centres undefined)	-2.12*	0.9	-3.9	-3.7	-3.59	-1.56	x	x	x	M1 antag confirm=606;mGluR4 antag=240
Cc1ccnc(-n2c(-c3ccco3)nc3ccccc3c2=O)c1	-0.0972	0.8	-0.6	13.4	0.87	0.787	x	x	x
CC(c1ccccc1)n1cncc1C(=O)N1CCCC1=O (centres undefined)	0.0065	0.9	-0.4	-3.9	0.0774	-1.36	x	x	x
OC1(c2ccc(F)cc2)CC2CCC(C1)N2Cc1nnnn1C1CCCCC1 (centres undefined)	-1	0.9	0.2	3.8	-0.596	-0.145	x	x	x
CCOC(=O)c1c(N)n(CCN2CCCCC2)c2nc3ccccc3nc12	0.026	0.9	0.0	-6.0	0.376	0.0187	x	x	x
CC(=NCCCn1ccnc1)c1c(O)n(C)c(=O)n(C)c1=O	0.893	0.8	0.0	-7.5	-0.165	-0.105	x	x	x
CCOC(=O)N(c1ccccc1)P1(=S)OCC(C)O1 (centres undefined)	x	0.9	-0.8	10.0	x	x	x	x	x
C=CCn1c(O)c(C(C)=NCc2cc(OC)cc(OC)c2)c(=O)[nH]c1=O	-1.02	0.9	-0.9	6.3	3.2*	-0.0254	9872*	1756	3832*
COCCOC(=O)C1=C(N)Oc2c(c(=O)oc3ccccc23)C1c1ccncc1 (centres undefined)	0.381	0.9	-0.4	-27.1	0.64	0.52	x	x	x
COc1cccc(-c2cc(C(F)(F)F)n3nc(C(=O)N4CCC5(CC4)OCCO5)cc3n2)c1	-0.731	0.9	-0.4	-21.6	2.36*	1.06	9588*	x	2712
O=c1[nH]c2ccccc2c(=O)n1-c1cccc(Cl)c1	1.8	1	-0.7	-12.8	9.16*	0.169	10464*	1816	3436*
CCOP(=O)(C#CC(C)(C)C)C(O)(c1ccccc1)C(F)(F)F (centres undefined)	-0.363	0.9	-0.6	-10.6	-0.452	0.0298	x	x	x
CCC(=NCc1ccco1)c1c(O)[nH]c(=O)[nH]c1=O	0.0272	0.9	-0.4	1.0	8.61*	-1.12	16800*	x	4016*
CCOC(=O)c1c(C)n(Cc2ccccc2)c2ccc(OCC(O)CN3C(=O)CNC3=O)cc12 (centres undefined)	0.0103	1	-0.8	-1.7	10.1*	0.793	22384*	1552	5668*
CCCCOCCCn1c(N)c(C(=O)OC(C)COC)c2nc3ccccc3nc21 (centres undefined)	-0.802	0.9	-1.6	-3.8	6.75*	3.84	11516*	1488	3460*
COC(=O)N(c1ccccc1)P1(=S)OCCO1	-0.00566	0.9	-0.3	-6.8	5.31*	0.821	11592*	1628	3344*
CCCCn1c(O)c(C(CC)=NCCCN(C)C)c(=O)[nH]c1=O	x	0.8	-0.4	-5.1	0.246	x	x	x	x
Cc1ccc(CN2CC3CC(C2)c2cccc(=O)n2C3)cc1 (centres undefined)	-0.00769	0.9	-1.1	-0.3	3.33*	-0.897	7636	1800	2372
CCCCn1c(O)c(C(C)=NCc2ccc(F)cc2)c(=O)[nH]c1=O	0.536	0.9	-0.8	-5.3	4*	-0.499	10964*	1708	2908
CCCCn1c(O)c(C(CC)=NCCc2ccccc2)c(=O)[nH]c1=O	0.109	0.9	0.2	-31.9	6.28*	1.58	8912*	1568	3084*
COc1cccc(-c2nc(CS(=O)CC(=O)N3CCC4(CC3)OCCO4)c(C)o2)c1 (centres undefined)	0.371	1	-1.3	7.7	1.2	-1.16	x	x	x
CCOc1cc2[nH]c(=S)n(CCCC(=O)N3CCC4(CC3)OCCO4)c(=O)c2cc1OCC	0.0502	0.8	x	x	0.848	0.916	x	x	x
CCC(C)NC(=O)c1c(N)n(CCCOC)c2nc3ccccc3nc12 (centres undefined)	0.142	1	2.2	-94.8	5.09*	-0.95	9844*	1520	2960*
O=C(CCCOc1ccc(Cl)cc1Cl)N1CCC2(CC1)OCCO2	0.0188	0.8	0.3	-3.1	6.6*	0.0154	8848*	1464	4488*
C=CCn1c(O)c(C(C)=NCc2cccnc2)c(=O)[nH]c1=O	1.61	0.9	0.1	-7.0	0.649	-0.446	x	x	x
SMILES	M1 antagonist	TNAP act mid DEA	S1P3 ag	S1P1 ag pot	D1 mod	M1 ag	D1 mod confirm	D1 no dopamine	Isoprot counter	others
O=c1cccc2n1CC1CC2CN(Cc2c(Cl)cccc2Cl)C1 (centres undefined)	-0.00342	0.9	0.1	x	0.466	0.144	x	x	x
Cc1ccc(CCN2CC(C(=O)N3CCC4(CC3)OCCO4)CC2=O)cc1 (centres undefined)	1.14	1	-0.5	3.2	0.0984	-0.198	x	x	x
NCCc1ccc(O)cc1	0.366	0.9	-1.0	-17.2	5.06*	0.0055	7676*	17832*	5168*
COC(=O)CSC1=NP(=S)(SCC(=O)OC)N2CCCC2=C1C#N (centres undefined)	0.518	0.9	0.2	2.7	0.0143	0.264	x	x	x
CCOC(=O)N(c1ccccc1)P1(=S)OCCO1	0.147	1	-1.1	-1.1	7.42*	0.974	19704*	1752	3780*
CC1(C)CN=C(Nc2ccc(F)c(F)c2)S1	0.441	0.9	-0.1	-29.8	12.1*	0.794	25280*	1544	4564*
CCOC(=O)c1c(C)n(Cc2ccco2)c2ccc(O)cc12	0.309	0.8	-1.0	x	1.3	1.39	x	x	x
COCCCn1c(N)c(C(=O)OC(C)COC)c2nc3ccccc3nc21 (centres undefined)	0.252	0.9	0.1	-13.0	5.55*	0.644	8820*	1816	2856
